Reference: ChEMBL document CHEMBL4715838, “Novel diosgenin derivatives containing 1,3,4-oxadiazole/thiadiazole moieties as potential antitumor agents: Design, synthesis and cytotoxic evaluation” (Eur J Med Chem, 2020)
The source made the active and inactive calls. No cut-off for these calls is given here.

How the values were obtained:
HepG2 [1] = experiment: Cytotoxicity against human HepG2 cells assessed as reduction in cell viability measured after 48 hrs by MTT assay; type: functional, cell-based; details: HepG2, 48 h
Outline: (§1)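 Cells in DMEM with 10% FBS, penicillin/streptomycin, 37 °C, 5% CO2. Seeded at 5×10^3 per well directly into medium holding graded concentrations of sample and incubated 48 h. MTT (5 mg/mL in PBS) added for 4 h, medium replaced with DMSO, absorbance read at 492 nm. IC50 taken as the concentration giving 50% inhibition of proliferation; three replicates, means ± SD.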

GES1 = experiment: Cytotoxicity against human GES1 cells assessed as reduction in cell viability measured after 48 hrs by MTT assay; type: cell-based; details: GES1, 48 h; outline: as §1
HepG2 [2] = experiment: Potency index, ratio of diosgenin IC50 to test compound IC50 for cytotoxicity against human HepG2 cells assessed as reduction in cell viability; type: functional
HCT-116 = experiment: Cytotoxicity against human HCT-116 cells assessed as reduction in cell viability measured after 48 hrs by MTT assay; type: functional, cell-based; details: HCT-116, 48 h; outline: as §1
MCF7 = experiment: Cytotoxicity against human MCF7 cells assessed as reduction in cell viability measured after 48 hrs by MTT assay; type: functional, cell-based; details: MCF7, 48 h; outline: as §1
A549 [3] = experiment: Cytotoxicity against human A549 cells assessed as reduction in cell viability measured after 48 hrs by MTT assay; type: functional, cell-based; details: A549, 48 h; outline: as §1
A549 [4] = experiment: Induction of apoptosis in human A549 cells assessed as late apoptotic cells at 15 uM after 48 hrs by AnnexinV-FITC/propidium iodide staining based flow cytometry analysis (reference value: 1 to 3.1 %); type: functional
A549 [5] = experiment: Induction of apoptosis in human A549 cells assessed as late apoptotic cells at 30 uM after 48 hrs by AnnexinV-FITC/propidium iodide staining based flow cytometry analysis (reference value: 1 to 3.1 %); type: functional
A549 [6] = experiment: Induction of apoptosis in human A549 cells assessed as nuclear fragmentation at 15 to 30 uM measured after 48 hrs by DAPI staining based fluorescence microscopic analysis; type: functional, cell-based; details: dose 15-30 µM
Outline: (§2)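 A549 plated at 2×10^5 cells/well and grown 24 h. Treated 48 h with test compound (15 or 30 μM) or diosgenin (30 μM); vehicle control 0.1% DMSO. Fixed in 4% formaldehyde 1 h at 4 °C, stained with 5 μM DAPI for 10 min at 37 °C in the dark, and viewed by fluorescence microscopy.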

A549 [7] = experiment: Induction of apoptosis in human A549 cells assessed as increase in cyto-c expression by Western blot analysis; type: functional, cell-based; details: dose 7.5-30 µM
Outline: (§3)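 A549 treated with compound (0, 7.5, 15, 30 μM) or diosgenin (0, 15, 30 μM), lysed in RIPA and boiled 10 min. 30 μg protein run on 10% SDS-PAGE, blotted to nitrocellulose, blocked in 5% BSA. Primary antibodies used at 1:1000, HRP secondary at 1:5000 for 2 h, ECL detection. β-actin served as loading control.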

A549 [8] = experiment: Induction of mitochondrial depolarization in human A549 cells assessed as depolarized cell population at 30 uM measured after 48 hrs by JC1 dye based flow cytometry (reference value: 0.4%); type: functional
A549 [9] = experiment: Induction of mitochondrial depolarization in human A549 cells assessed as increase in depolarized cell population measured after 48 hrs by JC1 dye based flow cytometry; type: functional; details: dose 15-30 µM
A549 [10] = experiment: Induction of apoptosis in human A549 cells assessed as early apoptotic cells at 30 uM after 48 hrs by AnnexinV-FITC/propidium iodide staining based flow cytometry analysis (reference value: 0.5 to 2.3 %); type: functional
A549 [11] = experiment: Induction of apoptosis in human A549 cells assessed as cell rounding at 15 to 30 uM measured after 48 hrs by phase contrast microscopic analysis; type: functional, cell-based; details: dose 15-30 µM
Outline: (§4)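 A549 seeded at 2×10^5 cells/well and allowed to settle 24 h. Then exposed 48 h to test compound (15 or 30 μM) or diosgenin (30 μM); controls received 0.1% DMSO. Cell shape examined by phase contrast microscopy.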

A549 [12] = experiment: Induction of apoptosis in human A549 cells assessed as increase in cleaved PARP expression at 7.5 to 30 uM by Western blot analysis; type: functional, cell-based; details: dose 7.5-30 µM; outline: as §3
A549 [13] = experiment: Induction of apoptosis in human A549 cells assessed as increase in Bax expression by Western blot analysis; type: functional, cell-based; details: dose 7.5-30 µM; outline: as §3
A549 [14] = experiment: Induction of apoptosis in human A549 cells assessed as increase in cleaved caspase 3 expression at 7.5 to 30 uM by Western blot analysis; type: functional, cell-based; details: dose 7.5-30 µM; outline: as §3
A549 [15] = experiment: Induction of apoptosis in human A549 cells assessed as early apoptotic cells at 15 uM after 48 hrs by AnnexinV-FITC/propidium iodide staining based flow cytometry analysis (reference value: 0.5 to 2.3 %); type: functional
A549 [16] = experiment: Induction of apoptosis in human A549 cells assessed as membrane blebbing at 15 to 30 uM measured after 48 hrs by phase contrast microscopic analysis; type: functional, cell-based; details: dose 15-30 µM; outline: as §4
A549 [17] = experiment: Induction of apoptosis in human A549 cells assessed as cell shrinkage at 15 to 30 uM measured after 48 hrs by phase contrast microscopic analysis; type: functional, cell-based; details: dose 15-30 µM; outline: as §4
A549 [18] = experiment: Induction of apoptosis in human A549 cells assessed as increase in cleaved caspase 9 expression at 7.5 to 30 uM by Western blot analysis; type: functional, cell-based; details: dose 7.5-30 µM; outline: as §3
A549 [19] = experiment: Induction of apoptosis in human A549 cells assessed as formation of apoptotic bodies at 15 to 30 uM measured after 48 hrs by phase contrast microscopic analysis; type: functional, cell-based; details: dose 15-30 µM; outline: as §4
A549 [20] = experiment: Induction of apoptosis in human A549 cells assessed as chromatin condensation at 15 to 30 uM measured after 48 hrs by DAPI staining based fluorescence microscopic analysis; type: functional, cell-based; details: dose 15-30 µM; outline: as §2
A549 [21] = experiment: Potency index, ratio of diosgenin IC50 to test compound IC50 for cytotoxicity against human A549 cells assessed as reduction in cell viability; type: functional
A549 [22] = experiment: Induction of mitochondrial depolarization in human A549 cells assessed as depolarized cell population at 15 uM measured after 48 hrs by JC1 dye based flow cytometry (reference value: 0.4%); type: functional
A549 [23] = experiment: Induction of apoptosis in human A549 cells assessed as decrease in Bcl-2 expression by Western blot analysis; type: functional, cell-based; details: dose 7.5-30 µM; outline: as §3
A549 [24] = experiment: Induction of apoptosis in human A549 cells assessed as increase in cleaved PARP expression at 15 to 30 uM by Western blot analysis; type: functional, cell-based; details: dose 15-30 µM; outline: as §3
A549 [25] = experiment: Induction of apoptosis in human A549 cells assessed as increase in cleaved caspase 9 expression at 15 to 30 uM by Western blot analysis; type: functional, cell-based; details: dose 15-30 µM; outline: as §3
A549 [26] = experiment: Induction of apoptosis in human A549 cells assessed as formation of apoptotic bodies at 30 uM measured after 48 hrs by phase contrast microscopic analysis; type: functional, cell-based; outline: as §4
A549 [27] = experiment: Induction of apoptosis in human A549 cells assessed as cell rounding at 30 uM measured after 48 hrs by phase contrast microscopic analysis; type: functional, cell-based; outline: as §4
A549 [28] = experiment: Induction of apoptosis in human A549 cells assessed as increase in cleaved caspase 3 expression at 15 to 30 uM by Western blot analysis; type: functional, cell-based; details: dose 15-30 µM; outline: as §3
A549 [29] = experiment: Induction of apoptosis in human A549 cells assessed as cell shrinkage at 30 uM measured after 48 hrs by phase contrast microscopic analysis; type: functional, cell-based; outline: as §4
A549 [30] = experiment: Induction of apoptosis in human A549 cells assessed as membrane blebbing at 30 uM measured after 48 hrs by phase contrast microscopic analysis; type: functional, cell-based; outline: as §4

Structure (SMILES)	IC50 (HepG2 [1]) [µM]	IC50 (GES1) [µM]	Ratio IC50 (HepG2 [2])	IC50 (HCT-116) [µM]	IC50 (MCF7) [µM]	IC50 (A549 [3]) [µM]	also measured
C[C@H]1[C@H]2[C@H](C[C@H]3[C@@H]4CC=C5C[C@@H](O)CC[C@]5(C)[C@H]4CC[C@]23C)O[C@@H]1CC[C@H](C)c1nnc(-c2cccc3ccccc23)s1	32.9	201	1.02	46.6	63.8	18.3	–
CC(=O)O[C@H]1CC[C@@]2(C)C(=CC[C@H]3[C@@H]4C[C@@H]5O[C@H](CC[C@H](C)c6nnc(-c7cccnc7)s6)[C@@H](C)[C@@H]5[C@@]4(C)CC[C@@H]32)C1	11.7	420	2.9	29.6	> 100	3.93	Activity (A549 [4]): 15.1%; Activity (A549 [5]): 21.3%; Activity (A549 [6]): Active; Activity (A549 [7]): Dose-dependent effect; Activity (A549 [8]): 26%; Activity (A549 [9]): Dose-dependent effect; Activity (A549 [10]): 60%; Activity (A549 [11]): Active; Activity (A549 [12]): Active; Activity (A549 [13]): Dose-dependent effect; Activity (A549 [14]): Active; Activity (A549 [15]): 21%; Activity (A549 [16]): Active; Activity (A549 [17]): Active; Activity (A549 [18]): Active; Activity (A549 [19]): Active; Activity (A549 [20]): Active; Ratio IC50 (A549 [21]): 6.7; Activity (A549 [22]): 7.5%; Activity (A549 [23]): Dose-dependent effect
C[C@H]1[C@H]2[C@H](C[C@H]3[C@@H]4CC=C5C[C@@H](O)CC[C@]5(C)[C@H]4CC[C@]23C)O[C@@H]1CC[C@@H](C)c1nnc(-c2ccccc2)s1	32.1	527	1.05	48.9	27.4	15	–
C[C@H]1[C@H]2[C@H](C[C@H]3[C@@H]4CC=C5C[C@@H](O)CC[C@]5(C)[C@H]4CC[C@]23C)O[C@@H]1CC[C@@H](C)c1nnc(-c2cccnc2)o1	> 100	199	–	> 100	> 100	98.1	–
CC(=O)O[C@H]1CC[C@@]2(C)C(=CC[C@H]3[C@@H]4C[C@@H]5O[C@H](CC[C@@H](C)c6nnc(C)o6)[C@@H](C)[C@@H]5[C@@]4(C)CC[C@@H]32)C1	57.6	98.2	–	78.8	44.8	34.4	–
C[C@H]1[C@H]2[C@H](C[C@H]3[C@@H]4CC=C5C[C@@H](O)CC[C@]5(C)[C@H]4CC[C@]23C)O[C@@H]1CC[C@@H](C)c1nnc(-c2cccnc2)s1	8.83	354	–	51.6	> 100	7.68	–
C[C@@H]1CC[C@@]2(OC1)O[C@H]1C[C@H]3[C@@H]4CC=C5C[C@@H](O)CC[C@]5(C)[C@H]4CC[C@]3(C)[C@H]1[C@@H]2C [DISOGENIN]	33.9	101	–	49.1	23.9	26.4	Activity (A549 [4]): 3.1%; Activity (A549 [5]): 2%; Activity (A549 [24]): inactive; Activity (A549 [10]): 2.5%; Activity (A549 [25]): inactive; Activity (A549 [26]): inactive; Activity (A549 [15]): 2.3%; Activity (A549 [27]): inactive; Activity (A549 [28]): inactive; Activity (A549 [29]): inactive; Activity (A549 [30]): inactive
